# Bioassay records from PubChem BioAssay.
# TAAR1 antagonist = human TAAR1 antagonism. AID 624466. actives 1.5% (n = 360,000). Q96RJ0. inhibition, % at 3 µM. CHO RD-HGA16 TAAR1, Fluo-8 calcium fluorescence, antagonist;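 active = inhibition above a per-plate cutoff, the mean inhibition of test compounds on that plate plus 3 SD, cut at about 49% in these data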
#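 Test system: hTAAR1-expressing CHO RD-HGA16 cells, Gα16-coupled; Probe or stimulus: EC80 β-phenethylamine stimulus; Compound dosing: single nominal final test compound concentration of 3 µM; Timing: 140 s kinetic read after compound, 140 s after agonist; Signal: Fluo-8 calcium-sensitive fluorescence; Measure: % inhibition of agonist calcium response; Controls: DMSO and EC80 PEA controls.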
# TAAR1 agonist = agonists of human TAAR1. Q96RJ0. activation, % at 3 µM. CHO RD-HGA16 TAAR1, Fluo-8 calcium fluorescence; vehicle wells 0%, saturating PEA agonist 100%. actives 0.99% (n = 360,000);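 active = activation above the mean activation of all test compounds in the run plus 3 SD, cut at about 38% in these data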
#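 Test system: RD-HGA16 (CHO) cells co-expressing Gα16 and hTAAR1 / Benchmarks: DMSO vehicle as 0%, PEA at EC100 as 100% / Repeats: no replicates (n 1) / Measure: % activation from peak over basal fluorescence ratio, DMSO-to-PEA scaled / Timing: 17-24 h plating, Fluo-8 75 min 37 °C, 30 min RT / Technique: kinetic Fluo-8 calcium fluorescence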
# OXTR ag = human OXTR agonism; P30559; CHO-OTR cells, Fluo-8 calcium fluorescence; normalized: DMSO 0%, oxytocin 100%; activation, % at 3 µM; actives 0.32% (n = 320,000);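 active = activation above the mean of all tested compounds plus 3 SD, cutoff set per screening run, cut at about 20% in these data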;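 note: peak over basal fluorescence ratio from a 100 s FLIPR kinetic read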
# OXTR potentiator = human OXTR potentiation; actives 0.061% (n = 320,000); CHO-OTR cells, Fluo-8 calcium fluorescence, potentiator mode; 0% = oxytocin EC15, 100% = EC100; activation, % at 3 µM; P30559;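 active = activation above that plate's cutoff, the mean activation of tested compounds plus 3 SD, cut at about 6.6% in these data, passing the limit was not always enough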
#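 Material: CHO-OTR cells, human receptor; compound dosing: single dose, 3.0 µM nominal final compound concentration; schedule: 6 min compound pre-incubation at room temperature, 100 s kinetic read; measured by: kinetic Fluo-8 calcium fluorescence; read-out basis: % activation vs EC15 and EC100 oxytocin; controls: EC15 oxytocin alone as 0%, 75 nM oxytocin as 100%; replicates: singlicate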
# V1R ag counter = activates human V1a receptor in oxytocin agonist counter-screen; actives 0.25% (n = 320,000); activation, % at 3 µM; CHO-V1R cells, Fluo-8 calcium fluorescence, agonist mode; 0% DMSO, 100% 3 nM vasopressin; P37288; AID 2797;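 active = activation above the mean activation of all tested compounds plus 3 SD, per screening run, cut at about 20% in these data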;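 note: signal is peak over basal fluorescence ratio across a 100 second FLIPR read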
# Target sequence (P37288 whole entry, looked up): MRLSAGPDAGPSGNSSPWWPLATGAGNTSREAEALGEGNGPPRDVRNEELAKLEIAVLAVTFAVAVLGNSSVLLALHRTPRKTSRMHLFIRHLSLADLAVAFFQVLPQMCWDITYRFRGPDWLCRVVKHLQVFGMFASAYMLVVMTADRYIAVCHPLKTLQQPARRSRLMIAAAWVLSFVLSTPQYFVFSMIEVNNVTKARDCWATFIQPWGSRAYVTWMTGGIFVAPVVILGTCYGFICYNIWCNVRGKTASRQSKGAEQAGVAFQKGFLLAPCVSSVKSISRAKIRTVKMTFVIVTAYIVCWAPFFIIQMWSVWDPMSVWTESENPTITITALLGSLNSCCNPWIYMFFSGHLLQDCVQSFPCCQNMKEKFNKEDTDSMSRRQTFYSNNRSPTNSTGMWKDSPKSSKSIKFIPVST
# Hits are given with their value; i = inactive; nt = no result given; + = active, no number; ! = not active in a repeat. Compounds with a hit are over-represented: about 2.3% of the library has one in this group of screens.
SMILES,TAAR1 antagonist,TAAR1 agonist,OXTR ag,OXTR potentiator,V1R ag counter
Cc1ccc(C2C(C#N)=C(N)Oc3cc(N)ccc32)cc1 (stereo not drawn),i,i,i,i,i
CCOC(=O)Cc1ccc(Nc2nc(NC)nc3ccsc23)cc1,i,i,nt,nt,nt
O=C(COC(=O)c1ccc(O)cc1)Nc1ccc(Cl)cc1,i,41.4,i,i,i
COc1ccc(-c2cc(C(=O)NNC(=O)c3csc(N4CCOCC4)n3)c3ccccc3n2)cc1OC,57.9,i,i,i,i
CC(C)C(=O)Nc1ccc(N2CCOCC2)c(S(=O)(=O)Nc2ccccc2Cl)c1,52.8,i,i,i,i
N#CC1=C(N)NC(SCC(=O)c2ccc(Cl)cc2)=C(C#N)C12CCCC2,51,i,i,i,i
O=C(c1ccc(F)cc1F)N1CCN(c2ncccn2)CC1,i,i,i,i,i
COc1ccc2c(c1)[C@@H](NC(=O)C(F)(F)F)[C@@H]1CCCC[C@]21c1ccccc1,i,i,nt,nt,nt
COC(=O)C1=C(C)N(Cc2cccc(C(F)(F)F)c2)C(=NCc2ccc(C(F)(F)F)cc2)NC1c1cccc(C(F)(F)F)c1 (stereo not drawn),i,i,nt,nt,nt
O=C(COc1ccc(Cl)cc1Cl)NC(=S)Nc1ccc(CN2CCOCC2)cc1,i,i,i,i,i
Cc1ccc(NS(=O)(=O)c2ccc3c(c2)CC(=O)N3)cc1C,i,i,i,i,i
COc1cc(-c2c(C#N)c(N)nc3c2CCCC3)ccc1O,i,i,i,i,i
O=C(Nc1ccc(-c2nc3ccc(NC(=O)c4cccs4)cc3[nH]2)cc1)c1cccs1,61,i,i,i,i
CS(=O)(=O)c1cccc(OCCCN2CCC(C(O)(c3ccccc3)c3ccccc3)CC2)c1,i,i,nt,nt,nt
COc1ccc(C(O)c2nc(-c3ccc(N(C)C)cc3)cs2)cc1 (stereo not drawn),i,49,nt,nt,nt
COc1ccc2c(COC(=O)CC3Sc4ccccc4NC3=O)cc(=O)oc2c1 (stereo not drawn),54.1,i,i,i,i
O=[N+]([O-])c1ccc(N2CCN(Cc3ccccc3)CC2)c2c1no[n+]2[O-],63,i,nt,nt,nt
CCN1C(=O)C(CC(=O)Nc2ccc(OC)cc2)N(CCc2ccccc2)C1=S (stereo not drawn),i,i,i,i,i
O=C1CCCN1CCCNc1nc(NCc2ccccc2)nc2ccsc12,105.4,128.8,nt,nt,nt
CC(C)(C)OC(=O)[C@H](Cc1ccccc1)NC(=O)c1nc[nH]c1C(=O)N1CCN(C(=O)OC(C)(C)C)CC1,i,i,i,i,i
CCCCNc1c2c3c(cccc3n(C)c1=O)C(=O)c1ccccc1-2,nt,nt,134.0,i,134.3
O=c1ccc2c(-c3ccccc3)c3ccc(O)cc3oc-2c1,105,673,850,i,+
COc1ccc(CC(=O)Nc2cccc(-c3nnc(-c4cccc(C)c4)o3)c2)cc1OC,78,i,i,i,i
Cc1cccc(Nc2ncccc2C(=O)NCc2cccs2)c1C,i,37.6,i,i,i
COc1ccc(Br)cc1C1CC(=O)N2CN(C)CSC2=C1C#N (stereo not drawn),i,46,i,i,i
SMILES,TAAR1 antagonist,TAAR1 agonist,OXTR ag,OXTR potentiator,V1R ag counter
Cc1ccc(F)cc1CNC(=O)C1CCC(=O)N(CC2CCCCC2)C1 (stereo not drawn),i,i,i,i,i
Nc1ccc(-c2c3ccc(=O)cc-3oc3cc(O)ccc23)cc1C(=O)O,68,212,292,i,261
O=C(O)C(C(O)c1ccccc1)[n+]1ccccc1 (stereo not drawn),i,i,i,i,i
COc1cccc(-c2c(C(=O)N/N=C/c3sccc3C)nnn2-c2nonc2N)c1,i,i,i,i,i
Cc1ccc(-n2c(N)c(C#N)c(-c3ccc(Cl)cc3)c(C#N)c2=O)cc1,i,i,29,i,24
O=C(COC(=O)c1ccc(O)cc1)Nc1ccccc1-c1ccccc1,60.5,i,i,i,i
